{"source": "paper PMC8682764", "about": "(Nucleic Acids Research, 2021)", "key": {"[1]": {"system": "WDR5 / MBP-LANAΔ33–888 interaction", "assay": "Co-precipitation of WDR5 with MBP-LANAΔ33–888", "assay_type": "binding", "details": "co-precipitation with MBP-LANAΔ33–888, Coomassie blue detection"}, "[2]": {"system": "WDR5 in LANA/MLL1 complex", "assay": "Co-precipitation of ASH2L, RbBP5, WDR5 or MLL1-SET with MBP-LANAΔ33–888", "assay_type": "binding", "details": "co-precipitation with MBP-LANAΔ33–888, immunoblot"}, "[3]": {"system": "WDR5 WIN binding pocket / MLL1-WDR5 interaction", "details": "cited from earlier work"}, "MLL1": {"system": "MLL1", "assay": "Co-IP of GFP-LANA regions with MLL1", "assay_type": "binding", "details": "co-IP after expression in 293T cells, anti-Flag", "method_in_brief": "(§1)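 Incubated overnight at 4°C with anti-Flag M2 (2 μg) agarose beads. Beads washed 3–6 times in lysis buffer and eluted in SDS buffer. Proteins resolved by SDS-PAGE and detected by western blot.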"}, "WDR5": {"system": "WDR5", "assay": "Co-IP of GFP-LANA regions with Flag-WDR5", "assay_type": "binding", "details": "co-IP after expression in 293T cells, anti-Flag", "method_in_brief": "as §1"}}, "note": "Where a SMILES comes first, the peptide text is derived from it. Bridges are numbered along the chain shown (N, C = ends). [ ]: non-standard residue; d: D form. The star is where a group is joined. d(αMeK) = C[C@@](N)(CCCCN)C(=O)O; dPhg = N[C@@H](C(=O)O)c1ccccc1; Isobutyryl = CC(C)C(=O)*; Abu = CC[C@H](N)C(=O)O", "data": [{"molecule": "CC[C@@H]1NC(=O)[C@H](CCCN=C(N)N)NC(=O)[C@](C)(NC(=O)C(C)C)CCCCNC(=O)[C@@H](c2ccccc2)NC1=O", "note": "[MM-401] (Isobutyryl-[d(αMeK)]R[Abu][dPhg]; lactam 1-C)", "values": [{"measurement": "effect on WDR5-LANA interaction", "setting": "[1]", "result": "blocked the interaction of WDR5 with LANA"}, {"measurement": "exclusion of WDR5 from LANA/MLL1 complex", "setting": "[2]", "result": "excluded nearly all WDR5 from the LANA/MLL1 complex"}, {"measurement": "MLL1-WDR5 interaction inhibition", "setting": "[3]", "result": "occupies the WDR5 WIN binding pocket and thereby inhibits MLL1-WDR5 interaction"}]}, {"molecule": "LANA 779–1049: GFP-LANA fragment 779–1049 (protein, left off: GFP, end not stated, kept) QEQELEEQEQELEEQEQELEEQEQELEEQEQELEEQEQELEEQEQELEEQEQELEEQEQELEEQEVEEQEQEVEEQEQEQEEQELEEVEEQEQEQEEQEEQELEEVEEQEEQELEEVEEQEEQELEEVEEQEQQELEEVEEQEQQGVEQQEQETVEEPIILHGSSSEDEMEVDYPVVSTHEQIASSPPGDNTPDDDPQPGPSREYRYVLRTSPPHRPGVRMRRVPVTHPKKPHPRYQQPPVPYRQIDDCPAKARPQHIFYRRFLGKDGRRD", "values": [{"measurement": "interaction with MLL1", "setting": "MLL1", "result": "did not"}, {"measurement": "interaction with WDR5", "setting": "WDR5", "result": "interacted with LANA 779–1049"}]}]}
